Data from ChEMBL document CHEMBL1139714, “Effects of alpha-substitutions on structure and biological activity of anticancer chalcones” (Bioorg Med Chem Lett, 2006).

The compounds below were run on K562 (assay: Cytotoxicity against human K562 cells after 5 days by MTT assay). Conditions: K562, 120 h.
Assay type: cell-based
Summary of the method: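 K562 human chronic myelogenous leukaemia cells were cultured at 37 °C with drug for 5 days, and growth was read by MTT assay. IC50 was taken as the concentration giving 50% inhibition of cell growth.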
For COc1ccc(/C=C(\F)C(=O)c2cc(OC)c(OC)c(OC)c2)cc1OC, the IC50 was 1.21 µM. For COc1ccc(/C=C(\C#N)C(=O)c2cc(OC)c(OC)c(OC)c2)cc1, the IC50 was greater than 10 µM. Work on COc1cc(C(=O)/C(F)=C/c2ccc(OC)c(OC)c2OC)cc(OC)c1OC yielded an IC50 of 10 µM. COc1ccc(/C=C(\F)C(=O)c2cc(OC)c(OC)c(OC)c2)cc1O was tested, and the IC50 was 0.0137 µM. CCOC(=O)/C(=C/c1ccc(OC)c(OC)c1OC)C(=O)c1cc(OC)c(OC)c(OC)c1 showed an IC50 greater than 10 µM. In the case of COc1cc(C(=O)/C(F)=C/c2ccc3c(c2)OCO3)cc(OC)c1OC, the IC50 is reported as 0.8 µM. COc1ccc(/C=C(\F)C(=O)c2cc(OC)c(OC)c(OC)c2)cc1 showed an IC50 of 0.39 µM. For COc1cc(C(=O)/C(C#N)=C/c2ccc(OC)c(OC)c2OC)cc(OC)c1OC, the IC50 was greater than 10 µM. COc1cc(C(=O)/C(C#N)=C/c2ccc(C(F)(F)F)cc2)cc(OC)c1OC showed an IC50 greater than 10 µM. Work on COc1ccc(/C=C(\C#N)C(=O)c2cc(OC)c(OC)c(OC)c2)cc1OC yielded an IC50 greater than 10 µM. Work on COc1ccc(/C=C(\C#N)C(=O)c2cc(OC)c(OC)c(OC)c2)cc1Br yielded an IC50 greater than 10 µM. In the case of COc1ccc(/C=C(\C#N)C(=O)c2cc(OC)c(OC)c(OC)c2)cc1F, the IC50 is reported as greater than 10 µM. COc1ccc(/C=C(\F)C(=O)c2cc(OC)c(OC)c(OC)c2)c(F)c1 showed an IC50 of 1.19 µM. For COc1ccc(/C=C(\F)C(=O)c2cc(OC)c(OC)c(OC)c2)cc1Br, the IC50 was 6 µM. With COc1ccc(/C=C(\C#N)C(=O)c2cc(OC)c(OC)c(OC)c2)c(F)c1 the IC50 was greater than 10 µM. CCOC(=O)/C(=C/c1ccc(OC)c(O[Si](C)(C)C(C)(C)C)c1)C(=O)c1cc(OC)c(OC)c(OC)c1 gave an IC50 of 4.29 µM. CCOC(=O)/C(=C/c1ccc(OC)c(OC)c1)C(=O)c1cc(OC)c(OC)c(OC)c1 showed an IC50 greater than 10 µM. COc1cc(C(=O)/C(C#N)=C/c2ccc3c(c2)OCO3)cc(OC)c1OC showed an IC50 greater than 10 µM. For COc1ccc(/C=C(\C#N)C(=O)c2cc(OC)c(OC)c(OC)c2)cc1O, the IC50 was 4.2 µM. CCOC(=O)/C(=C\c1ccc(OC)c(O)c1)C(=O)c1cc(OC)c(OC)c(OC)c1 showed an IC50 of 0.87 µM. CCOC(=O)/C(=C/c1ccc(OC)cc1)C(=O)c1cc(OC)c(OC)c(OC)c1 was tested, and the IC50 was greater than 10 µM. Work on COc1ccc(/C=C(\F)C(=O)c2cc(OC)c(OC)c(OC)c2)cc1F yielded an IC50 of 0.77 µM. In the case of COc1ccc(/C=C(\C#N)C(=O)c2cc(OC)c(OC)c(OC)c2)cc1O[Si](C)(C)C(C)(C)C, the IC50 is reported as greater than 10 µM.

What follows are compounds tested against Tubulin (assay: Inhibition of tubulin). Conditions: not given.
Assay type: protein-complex assay, Homo sapiens
COc1ccc(/C=C(\C)C(=O)c2cc(OC)c(OC)c(OC)c2)cc1O showed an IC50 of 1.8 µM. COc1ccc(/C=C(\F)C(=O)c2cc(OC)c(OC)c(OC)c2)cc1O was tested, and the IC50 was 0.6 µM. COc1ccc(/C=C(\F)C(=O)c2cc(OC)c(OC)c(OC)c2)cc1 was tested, and the IC50 was 4.6 µM. For COc1ccc(/C=C/C(=O)c2cc(OC)c(OC)c(OC)c2)cc1O, the IC50 was 10 µM.
